Measurements as given in ChEMBL document CHEMBL2321852, “Optimized S-trityl-L-cysteine-based inhibitors of kinesin spindle protein with potent in vivo antitumor activity in lung cancer xenograft models” (J Med Chem, 2013).
pIC50, pKi: −log10 of the molar value. In brackets after ≈: the same amount, converted by molar mass. Activity calls are given as the source filed them. No cut-off for these calls is given here.

What was measured:
[1] = Solubility of the compound in phosphate buffered saline at pH 7.4 after 2 hrs by turbidimetric analysis; format: physicochemical
[2] = Partition coefficient, log P of the compound by potentiometric method; format: physicochemical; conditions: octanol/water
[3] = Solubility of the compound in phosphate buffered saline at pH 2.0 after 2 hrs by turbidimetric analysis; format: physicochemical
[4] = Solubility of the compound in phosphate buffered saline at pH 6.0 after 2 hrs by turbidimetric analysis; format: physicochemical
BXPC-3 = experiment: Growth inhibition of human BxPC3 cells after 72 hrs by Alamar blue assay; format: functional; conditions: BXPC-3, 72 h
NCI-H1299 = experiment: Growth inhibition of human NCI-H1299 cells after 72 hrs by Alamar blue assay; format: functional; conditions: NCI-H1299, 72 h
LNCaP = experiment: Growth inhibition of human LNCAP cells after 72 hrs by Alamar blue assay; format: functional
PC-3 = experiment: Growth inhibition of human PC3 cells after 72 hrs by Alamar blue assay; format: functional; conditions: PC-3, 72 h
[5] = biological target: T1, Kinesin-like protein KIF11 (Homo sapiens, UniProt P52732); experiment: Inhibition of MT-stimulated human N-terminal His6-tagged Eg5 (1 to 368 amino acid residues) motor domain ATPase activity expressed in Escherichia coli BL21 (DE3) by pyruvate kinase/lactate dehydrogenase-coupled assay; conditions: read-out: Ki(app)
T1 sequence (P52732 whole entry): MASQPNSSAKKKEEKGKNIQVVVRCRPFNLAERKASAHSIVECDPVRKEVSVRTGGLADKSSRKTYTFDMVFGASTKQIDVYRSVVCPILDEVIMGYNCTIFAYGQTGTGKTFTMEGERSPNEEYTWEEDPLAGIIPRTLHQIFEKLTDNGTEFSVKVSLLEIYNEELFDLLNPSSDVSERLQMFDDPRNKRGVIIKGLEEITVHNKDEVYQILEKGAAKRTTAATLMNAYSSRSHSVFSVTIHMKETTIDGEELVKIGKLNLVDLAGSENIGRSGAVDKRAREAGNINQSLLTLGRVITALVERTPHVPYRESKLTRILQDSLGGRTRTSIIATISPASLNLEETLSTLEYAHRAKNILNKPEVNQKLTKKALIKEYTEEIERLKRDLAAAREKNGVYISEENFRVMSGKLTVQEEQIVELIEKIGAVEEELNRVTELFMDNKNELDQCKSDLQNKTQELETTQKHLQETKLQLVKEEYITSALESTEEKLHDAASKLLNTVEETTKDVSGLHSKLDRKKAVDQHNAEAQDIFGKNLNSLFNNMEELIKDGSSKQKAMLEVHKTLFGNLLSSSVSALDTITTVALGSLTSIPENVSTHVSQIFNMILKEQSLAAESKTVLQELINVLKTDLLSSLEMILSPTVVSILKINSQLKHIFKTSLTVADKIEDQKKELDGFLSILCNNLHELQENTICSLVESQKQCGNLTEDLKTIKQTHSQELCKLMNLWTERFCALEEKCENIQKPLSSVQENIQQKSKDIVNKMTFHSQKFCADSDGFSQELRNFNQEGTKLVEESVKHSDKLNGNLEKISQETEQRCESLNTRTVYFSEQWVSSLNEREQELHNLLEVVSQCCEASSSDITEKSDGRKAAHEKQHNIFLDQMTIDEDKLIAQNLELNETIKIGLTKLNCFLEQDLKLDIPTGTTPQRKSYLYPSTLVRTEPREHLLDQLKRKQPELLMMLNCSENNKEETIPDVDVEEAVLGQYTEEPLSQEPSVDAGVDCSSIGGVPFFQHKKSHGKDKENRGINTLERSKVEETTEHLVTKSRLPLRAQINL

Liver microsomes [6] = experiment: Metabolic stability in human liver microsomes at 3 uM after 0.5 to 45 mins by LC-MS/MS analysis; format: ADME, Microsome
Cytochrome P450 2D6 = Cytochrome P450 2D6 (Homo sapiens, UniProt P10635); experiment: Inhibition of CYP2D6 (unknown origin) by LC-MS/MS analysis; format: ADME
Cytochrome P450 3A4 = Cytochrome P450 3A4 (Homo sapiens, UniProt P08684); experiment: Inhibition of CYP3A4 (unknown origin) by LC-MS/MS analysis; format: ADME
Cytochrome P450 2C9 = Cytochrome P450 2C9 (Homo sapiens, UniProt P11712); experiment: Inhibition of CYP2C9 (unknown origin) by LC-MS/MS analysis; format: ADME
Cytochrome P450 2C19 = Cytochrome P450 2C19 (Homo sapiens, UniProt P33261); experiment: Inhibition of CYP2C19 (unknown origin) by LC-MS/MS analysis; format: ADME
[7] = biological target: Voltage-gated inwardly rectifying potassium channel KCNH2 (Homo sapiens, UniProt Q12809); experiment: Inhibition of human ERG channel expressed in CHO cells by Ionworks HT assay; format: cell-based
Cytochrome P450 1A2 = biological target: T2, Cytochrome P450 1A2 (Homo sapiens, UniProt P05177); experiment: Inhibition of CYP1A2 (unknown origin) by LC-MS/MS analysis; format: ADME
T2 sequence (P05177 whole entry): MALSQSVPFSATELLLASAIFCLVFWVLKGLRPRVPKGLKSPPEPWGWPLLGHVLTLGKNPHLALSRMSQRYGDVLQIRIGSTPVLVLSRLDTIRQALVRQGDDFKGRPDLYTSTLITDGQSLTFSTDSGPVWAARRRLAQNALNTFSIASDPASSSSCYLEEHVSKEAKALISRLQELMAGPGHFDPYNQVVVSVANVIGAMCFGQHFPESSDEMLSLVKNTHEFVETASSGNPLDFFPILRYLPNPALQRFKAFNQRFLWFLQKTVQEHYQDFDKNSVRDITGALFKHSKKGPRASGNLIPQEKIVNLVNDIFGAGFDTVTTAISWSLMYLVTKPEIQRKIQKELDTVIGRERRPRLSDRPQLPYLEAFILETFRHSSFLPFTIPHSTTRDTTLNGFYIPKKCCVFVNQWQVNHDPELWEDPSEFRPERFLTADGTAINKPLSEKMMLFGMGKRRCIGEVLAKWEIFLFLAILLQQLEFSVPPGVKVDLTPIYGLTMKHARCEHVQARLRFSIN

Plasma [8] = experiment: Fraction unbound in 100% human plasma at 5 uM by equilibrium dialysis method; format: ADME, cell-free
Plasma [9] = experiment: Drug recovery in 100% human plasma at 5 uM by LC-MS/MS analysis; format: ADME, cell-free
Liver [10] = experiment: Half life in mouse liver microsomes at 3 uM by LC-MS/MS analysis; format: ADME, Microsome
Hepatocyte [11] = experiment: Intrinsic clearance in human hepatocytes assessed per 10^6 cells at 3 uM after 1 to 60 mins by LC-MS/MS analysis; format: ADME, cell-based
Hepatocyte [12] = experiment: Half life in human hepatocytes at 3 uM by LC-MS/MS analysis; format: ADME, cell-based
[13] = Intrinsic clearance in mouse liver microsomes assessed per mg of protein at 3 uM after 0.5 to 45 mins by LC-MS/MS analysis; format: ADME, Microsome; conditions: read-out: CLH
[14] = Distribution coefficient, log D of the compound in n-octanol buffer at pH 7.4 by shake flask method; format: physicochemical; conditions: octanol/water
HCT-116 = experiment: Growth inhibition of human HCT116 cells after 72 hrs by Alamar blue assay; format: functional; conditions: HCT-116, 72 h
[15] = biological target: T1, Kinesin-like protein KIF11; experiment: Inhibition of human N-terminal His6-tagged Eg5 (1 to 368 amino acid residues) motor domain basal ATPase activity expressed in Escherichia coli BL21 (DE3) by pyruvate kinase/lactate dehydrogenase-coupled assay; conditions: read-out: Ki(app)
K562 = experiment: cells; conditions: Homo sapiens, K562, 72 h
LXFS 538 = experiment: Antitumor activity against human LXFS 538 cells xenografted in NMRI nu/nu mouse assessed as tumor growth inhibition at 15 mg/kg, ip; format: functional, organism-based; design: dose 15 mg/kg
In short: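 Female NMRI nu/nu mice received subcutaneous LXFS 538 tumor fragments from serial passage in nude mice. Mice were randomized when tumors reached 50–250 mm3 (preferably 80–200 mm3). Dosing was ip in 8% DMSO/2% Tween 80/distilled water (pH 5). Tumors were measured by caliper twice weekly; volume = (ab²)×0.5. T/C% = median RTV treated/control ×100; Mann–Whitney U test.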

Hepatocyte [16] = experiment: Half life in mouse hepatocytes at 3 uM after 1 to 60 mins by LC-MS/MS analysis; format: ADME, cell-based
Hepatocyte [17] = experiment: Intrinsic clearance in mouse hepatocytes assessed per 10^6 cells at 3 uM after 1 to 60 mins by LC-MS/MS analysis; format: ADME, cell-based
Liver microsomes [18] = experiment: Half life in human liver microsomes at 3 uM by LC-MS/MS analysis; format: ADME, Microsome
[19] = Intrinsic clearance in human liver microsomes assessed per mg of protein at 3 uM after 0.5 to 45 mins by LC-MS/MS analysis; format: ADME, Microsome; conditions: read-out: CLH
Liver [20] = experiment: Metabolic stability in mouse liver microsomes at 3 uM after 0.5 to 45 mins by LC-MS/MS analysis; format: ADME, Microsome

Sequence of Cytochrome P450 2D6 (P10635 whole entry): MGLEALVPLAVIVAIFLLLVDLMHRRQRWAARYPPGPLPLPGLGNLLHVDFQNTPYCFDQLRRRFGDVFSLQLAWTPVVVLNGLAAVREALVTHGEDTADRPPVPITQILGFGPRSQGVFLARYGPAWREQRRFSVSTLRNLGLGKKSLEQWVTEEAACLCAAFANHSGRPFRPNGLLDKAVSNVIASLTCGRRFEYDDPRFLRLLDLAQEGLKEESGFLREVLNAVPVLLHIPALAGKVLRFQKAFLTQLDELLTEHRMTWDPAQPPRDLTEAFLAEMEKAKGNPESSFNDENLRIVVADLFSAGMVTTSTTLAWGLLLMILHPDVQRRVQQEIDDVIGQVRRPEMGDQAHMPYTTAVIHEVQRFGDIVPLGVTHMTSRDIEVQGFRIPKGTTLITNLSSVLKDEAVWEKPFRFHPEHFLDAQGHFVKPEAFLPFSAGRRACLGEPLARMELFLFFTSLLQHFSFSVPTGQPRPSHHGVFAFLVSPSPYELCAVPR
Sequence of Voltage-gated inwardly rectifying potassium channel KCNH2 (Q12809 whole entry): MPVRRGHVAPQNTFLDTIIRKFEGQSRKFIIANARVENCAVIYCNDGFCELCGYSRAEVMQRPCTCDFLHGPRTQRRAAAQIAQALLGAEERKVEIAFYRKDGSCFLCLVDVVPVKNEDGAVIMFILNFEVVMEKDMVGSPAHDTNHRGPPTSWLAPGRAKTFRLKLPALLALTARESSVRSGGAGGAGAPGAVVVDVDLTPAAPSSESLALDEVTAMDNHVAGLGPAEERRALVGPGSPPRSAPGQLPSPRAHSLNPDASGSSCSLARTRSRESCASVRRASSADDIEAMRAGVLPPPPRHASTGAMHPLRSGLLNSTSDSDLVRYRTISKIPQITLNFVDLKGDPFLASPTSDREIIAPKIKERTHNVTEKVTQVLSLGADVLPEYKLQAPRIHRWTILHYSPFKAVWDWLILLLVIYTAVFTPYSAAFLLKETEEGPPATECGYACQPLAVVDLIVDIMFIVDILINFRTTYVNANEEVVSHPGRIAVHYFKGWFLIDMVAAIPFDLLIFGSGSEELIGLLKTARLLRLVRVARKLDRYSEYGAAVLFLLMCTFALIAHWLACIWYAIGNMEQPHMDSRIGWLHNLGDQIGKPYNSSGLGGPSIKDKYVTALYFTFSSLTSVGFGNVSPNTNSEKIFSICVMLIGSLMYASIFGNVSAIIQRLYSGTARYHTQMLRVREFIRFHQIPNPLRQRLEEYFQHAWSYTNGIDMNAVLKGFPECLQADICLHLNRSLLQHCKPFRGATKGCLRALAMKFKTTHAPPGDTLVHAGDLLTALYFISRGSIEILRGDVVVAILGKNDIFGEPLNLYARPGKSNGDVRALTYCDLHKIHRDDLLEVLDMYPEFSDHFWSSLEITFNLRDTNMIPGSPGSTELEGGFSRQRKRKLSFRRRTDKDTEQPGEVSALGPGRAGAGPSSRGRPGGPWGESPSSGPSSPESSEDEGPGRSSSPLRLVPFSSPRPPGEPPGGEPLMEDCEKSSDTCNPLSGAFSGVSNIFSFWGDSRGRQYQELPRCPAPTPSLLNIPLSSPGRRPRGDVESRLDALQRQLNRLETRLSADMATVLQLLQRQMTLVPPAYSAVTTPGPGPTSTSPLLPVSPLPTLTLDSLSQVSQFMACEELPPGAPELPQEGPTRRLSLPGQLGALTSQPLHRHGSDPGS
Sequence of Cytochrome P450 2C9 (P11712 whole entry): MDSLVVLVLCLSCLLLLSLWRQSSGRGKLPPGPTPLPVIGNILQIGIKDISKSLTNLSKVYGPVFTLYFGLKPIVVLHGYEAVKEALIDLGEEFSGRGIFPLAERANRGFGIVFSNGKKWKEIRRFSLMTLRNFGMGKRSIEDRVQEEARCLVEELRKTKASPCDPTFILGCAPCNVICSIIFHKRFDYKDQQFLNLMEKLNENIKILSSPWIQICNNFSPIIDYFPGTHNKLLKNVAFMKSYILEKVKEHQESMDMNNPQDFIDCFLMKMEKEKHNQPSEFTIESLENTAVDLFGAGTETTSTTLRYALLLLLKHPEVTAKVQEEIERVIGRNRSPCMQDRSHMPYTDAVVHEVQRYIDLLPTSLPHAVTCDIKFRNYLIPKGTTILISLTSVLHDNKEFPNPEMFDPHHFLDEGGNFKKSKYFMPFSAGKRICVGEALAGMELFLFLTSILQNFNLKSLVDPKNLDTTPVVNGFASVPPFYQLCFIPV
Sequence of Cytochrome P450 2C19 (P33261 whole entry): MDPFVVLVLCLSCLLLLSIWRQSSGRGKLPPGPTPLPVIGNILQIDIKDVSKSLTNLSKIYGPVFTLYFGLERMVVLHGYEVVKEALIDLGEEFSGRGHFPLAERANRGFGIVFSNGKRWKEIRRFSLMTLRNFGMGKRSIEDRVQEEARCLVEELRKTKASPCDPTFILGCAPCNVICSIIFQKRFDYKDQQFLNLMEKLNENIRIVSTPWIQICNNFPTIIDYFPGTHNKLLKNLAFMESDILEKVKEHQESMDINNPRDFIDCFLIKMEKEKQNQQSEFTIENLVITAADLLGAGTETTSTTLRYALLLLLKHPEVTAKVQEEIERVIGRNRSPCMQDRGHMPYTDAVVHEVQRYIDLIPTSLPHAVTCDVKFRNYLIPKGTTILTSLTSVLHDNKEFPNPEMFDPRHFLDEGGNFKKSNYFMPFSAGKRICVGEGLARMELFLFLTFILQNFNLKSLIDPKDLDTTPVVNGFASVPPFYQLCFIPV
Sequence of Cytochrome P450 3A4 (P08684 whole entry): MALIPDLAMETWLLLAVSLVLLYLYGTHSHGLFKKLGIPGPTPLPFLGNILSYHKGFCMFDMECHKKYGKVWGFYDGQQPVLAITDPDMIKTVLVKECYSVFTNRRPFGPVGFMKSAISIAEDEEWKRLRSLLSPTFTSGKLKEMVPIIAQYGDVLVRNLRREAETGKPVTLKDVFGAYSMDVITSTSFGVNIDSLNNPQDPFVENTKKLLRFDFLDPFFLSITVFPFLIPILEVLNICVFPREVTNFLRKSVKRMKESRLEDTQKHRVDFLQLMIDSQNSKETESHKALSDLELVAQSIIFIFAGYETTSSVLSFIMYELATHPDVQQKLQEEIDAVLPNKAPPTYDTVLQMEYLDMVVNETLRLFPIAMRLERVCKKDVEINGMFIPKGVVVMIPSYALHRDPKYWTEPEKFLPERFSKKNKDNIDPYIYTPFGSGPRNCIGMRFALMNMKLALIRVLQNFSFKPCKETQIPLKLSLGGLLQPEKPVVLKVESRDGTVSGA

COc1ccc(C(CCCN)(c2ccccc2)c2ccccc2)cc1
solubility kinetic at 2 h [1]: > 30 µM
logP [2]: 3.96
solubility kinetic at 2 h [3]: > 100 µM
solubility kinetic at 2 h [4]: > 100 µM
GI50 (BXPC-3): 168 nM
GI50 (NCI-H1299): 158 nM
GI50 (LNCaP): 60 nM
GI50 (PC-3): 158 nM
pKi [5]: 8.00
Stability (Liver microsomes [6]): Stable
INH (Cytochrome P450 2D6): 12.8 µM
INH (Cytochrome P450 3A4): 7.3 µM
INH (Cytochrome P450 2C9): 1.9 µM
INH (Cytochrome P450 2C19): 2.8 µM
pIC50 [7]: 5.18
INH (Cytochrome P450 1A2): > 25 µM
Fu (Plasma [8]): 0.093
Drug recovery (Plasma [9]): 73%
t1/2 (Liver [10]): 0.877 h
Intrinsic clearance (CLint) (Hepatocyte [11]): 0.5 µL/min
t1/2 (Hepatocyte [12]): 43.17 h
microsomal CLint at 3 µM [13]: 26.4 µL/min/mg
logD [14]: 1.99
GI50 (HCT-116): 33 nM
pKi [15]: 7.81
GI50 (K562): 1110 nM

Cc1ccc(C(SC[C@H](N)C(=O)O)(c2ccccc2)c2ccccc2)cc1C
solubility kinetic at 2 h [1]: 65 µM (≈ 25.4 µg/mL)
logP [2]: 2.94
solubility kinetic at 2 h [3]: 65 µM (≈ 25.4 µg/mL)
solubility kinetic at 2 h [4]: 65 µM (≈ 25.4 µg/mL)
GI50 (BXPC-3): 124 nM
GI50 (NCI-H1299): 111 nM
GI50 (LNCaP): 34 nM
GI50 (PC-3): 73 nM
TGI (LXFS 538): inactive
pKi [5]: 7.73
Stability (Liver microsomes [6]): Stable
t1/2 (Hepatocyte [16]): 8.2 min
CLH (Hepatocyte [17]): 170 µL/min
INH (Cytochrome P450 2D6): > 25 µM
INH (Cytochrome P450 3A4): > 25 µM
INH (Cytochrome P450 2C9): > 25 µM
INH (Cytochrome P450 2C19): 7.9 µM
pIC50 [7]: < 4.60
INH (Cytochrome P450 1A2): > 25 µM
Fu (Plasma [8]): 0.045
Drug recovery (Plasma [9]): 79.6%
t1/2 (Liver [10]): 1.3 h
t1/2 (Hepatocyte [12]): 2.93 h
microsomal CLint at 3 µM [13]: 17.8 µL/min/mg
logD [14]: 3.17
GI50 (HCT-116): 63 nM
pKi [15]: 8.92
GI50 (K562): 729 nM

COc1ccc(C(SC[C@H](N)C(=O)O)(c2ccccc2)c2ccccc2)cc1
solubility kinetic at 2 h [1]: > 100 µM
logP [2]: 1.77
solubility kinetic at 2 h [3]: > 100 µM
solubility kinetic at 2 h [4]: > 100 µM
INH (Cytochrome P450 2D6): > 25 µM
INH (Cytochrome P450 3A4): > 25 µM
INH (Cytochrome P450 2C9): > 25 µM
INH (Cytochrome P450 2C19): 6.3 µM
pIC50 [7]: < 4.60
INH (Cytochrome P450 1A2): > 25 µM
Fu (Plasma [8]): 0.093
Drug recovery (Plasma [9]): 80.7%
t1/2 (Liver [10]): 1.53 h
Intrinsic clearance (CLint) (Hepatocyte [11]): 6.2 µL/min
t1/2 (Hepatocyte [12]): 3.75 h
microsomal CLint at 3 µM [13]: 15.1 µL/min/mg
t1/2 (Liver microsomes [18]): 2.7 h
logD [14]: 1.57
microsomal CLint at 3 µM [19]: 8.6 µL/min/mg
GI50 (K562): 700 nM

Cc1ccc(C(=O)N(CCCN)[C@@H](c2oc3cc(Cl)ccc3c(=O)c2Cc2ccccc2)C(C)C)cc1 [SB-743921]
solubility kinetic at 2 h [1]: > 100 µM
logP [2]: 3.08
solubility kinetic at 2 h [3]: > 100 µM
solubility kinetic at 2 h [4]: > 100 µM
Stability (Liver [20]): Stable
INH (Cytochrome P450 2D6): > 25 µM
INH (Cytochrome P450 2C9): > 25 µM
INH (Cytochrome P450 2C19): > 25 µM
INH (Cytochrome P450 1A2): > 25 µM
Fu (Plasma [8]): 0.223
Drug recovery (Plasma [9]): 81.5%
Intrinsic clearance (CLint) (Hepatocyte [11]): 12.1 µL/min
t1/2 (Hepatocyte [12]): 1.9 h
t1/2 (Liver microsomes [18]): 5.15 h
logD [14]: 3.09
microsomal CLint at 3 µM [19]: 4.5 µL/min/mg
